Data: PubChem BioAssay
Records with an inconclusive call do not appear.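 Rule for the calls, unless noted: active = RAM network inhibition above 8.4% in each of two replicates, 3 SD over the compound average; inconclusive = above 8.4% inhibition in only one replicate; inactive = 8.4% inhibition or less in each replicate.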

How the values were obtained:
[1] = OD615 S. cerevisiae growth inhibition, permissive medium, pilot counter-assay, permissive growth control for S. cerevisiae lifespan shortening project (AID 705;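 active = growth inhibition above 25% in both replicates, a cutoff set 3 SD above the mean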); details: OD615, 24 h, at 10 µM, stronger effect = higher value
Summary of the method: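 Material: engineered DeaD yeast; compound dosing: one dose 10 µM, DMSO 0.25% final; measure: yeast growth inhibition indicated by reduced 24 h OD615; detection: OD615 turbidity read; incubation: cells pre-grown 4 h, then 24 h compound exposure, 30 °C humidified; medium: permissive synthetic complete medium with raffinose and galactose carbon sources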

[2] = Restrictive medium S. cerevisiae growth inhibition, OD615, pilot screen of yeast lifespan reduction project, restrictive growth control (AID 706;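 active = growth inhibition above a set limit, 3 SD over mean compound inhibition, in both replicates, cut at about 43% in these data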;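 note: modified DeaD lifespan yeast strain shifted to restrictive glucose medium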); details: OD615, 48 h, at 10 µM, stronger effect = higher value
Summary of the method: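 material = engineered S. cerevisiae DeaD strain | medium = glucose-based CSMM-D restrictive medium | times = 4 h pre-incubation, 48 h exposure at 30 °C | technique = OD615 absorbance reading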

[3] = viability gain of MRP-1-high H69AR cells under doxorubicin, pilot screen, MRP-1 activator project, CellTiter-Glo, duplicate (AID 807;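 active = viability increase at or above a cutoff of the median across tested compounds plus 3 SD, cut at about 8.5% in these data, passing the limit was not always enough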;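 note: compound pretreatment 18-22 h then 72 h combined with doxorubicin; 0% = doxorubicin alone and 100% = vehicle without doxorubicin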); details: H69AR viability with doxorubicin, CellTiter-Glo luminescence; at 10 µM; stronger effect = higher value
[4] = growth suppression of beta-catenin knockout HCT116, pilot screen, human colon tumor cells (AID 823;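 active = cell viability at or below a set limit in both duplicate runs, the limit being the all-compound median minus 4 SD, cut at about 23% in these data, passing the limit was not always enough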;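 note: 0% = wells killed by 20 µM Hyamine and 100% = untreated DMSO cell wells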); details: CellTiter-Glo, 60 h, at 10 µM, stronger effect = lower value
[5] = growth suppression of PTEN-deleted HCT116, pilot screen, cell-based, HCT116 clonal line, CellTiter-Glo (AID 824;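 active = viability at or below 27.92% in each of two runs, the all-compound median minus 4 SD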;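 note: 0% = 20 µM Hyamine control and 100% = vehicle cell control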); details: 60 h, at 10 µM, stronger effect = lower value
[6] = inhibitors of the yeast RAM network, pilot screen, dse1pr::URA3 reporter, 5-FOA selection (AID 869;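 active = inhibition over a set limit, the all-compound mean plus 3 SD, in both replicate runs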;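 note: 0% = DMSO wells with no growth and 100% = 10 µM 1-NA-PP1 with full growth; RAM network block rescues cells from 5-FOA so hits raise OD615 growth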); details: S. cerevisiae dse1pr::URA3 5-FOA growth, OD615, 2 d; at 10 µM; stronger effect = higher value; strain carries analog-sensitive mutant Cbk1 kinase
[7] = RAM signaling pathway blockade in yeast – S. cerevisiae, Pdr1DBD-CYC8 efflux-inhibited sensitized strain, primary screen (AID 1298);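 note: 0% = DMSO untreated cells without growth and 100% = 10 µM 1-NA-PP1 full growth; higher means more yeast growth rescued from 5-FOA killing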; details: S. cerevisiae cbk1-as DSE1-URA3 strain, 5-FOA growth OD615, 2 d; at 50 µM; stronger effect = higher value

Cn1c(=O)c2nc(-c3ccc(Cl)cc3Cl)oc2c2ccccc21
inactive: growth inhibition [1] -12.5% | growth inhibition [2] -0.105% | viability increase [3] -3.1% | viability [4] 81.1% | viability [5] 77.6% | inhibition [6] 2.31% | RAM network inhibition [7] 3.74%

O=C(Nc1ccncc1)c1ccc2c(c1)OCCO2
inactive: growth inhibition [1] 1.55% | growth inhibition [2] -11.1% | viability increase [3] 0.93% | viability [4] 85.6% | viability [5] 84% | inhibition [6] 1.98% | RAM network inhibition [7] 5.5%

c1ccc(Cn2nnc3c(N4CCOCC4)ncnc32)cc1
inactive: growth inhibition [1] -15.8% | growth inhibition [2] -25.2% | viability increase [3] -1.15% | viability [4] 92.7% | viability [5] 89.5% | inhibition [6] 0.93% | RAM network inhibition [7] -0.79%

CC(CCc1ccccc1)NC(=O)CN1CCOc2ccccc21 (stereo not drawn)
inactive: growth inhibition [1] -7.73% | growth inhibition [2] -1.32% | viability increase [3] -5.58% | viability [4] 84.1% | viability [5] 83.1% | inhibition [6] 0.595% | RAM network inhibition [7] 3.72%

CSCCC(/C(O)=C(\C#N)c1nc2ccccc2[nH]1)N1C(=O)c2ccccc2C1=O (stereo not drawn)
inactive: growth inhibition [1] -14.1% | growth inhibition [2] -11.8% | viability increase [3] 0% | viability [4] 89.8% | viability [5] 90.8% | inhibition [6] 2.82% | RAM network inhibition [7] 7.67%

CCOc1ncccc1C(=O)OCC(=O)Nc1cc(C(=O)OC)ccc1C(=O)OC
inactive: growth inhibition [1] -16.9% | growth inhibition [2] -12.9% | viability increase [3] -2.69% | viability [4] 90.1% | viability [5] 92.4% | inhibition [6] 2.11% | RAM network inhibition [7] 5.66%

Cn1c(NC(=O)c2ccccc2C(F)(F)F)cc(=O)n(C)c1=O
inactive: growth inhibition [1] -16.9% | growth inhibition [2] -8.93% | viability increase [3] -2.06% | viability [4] 95.3% | viability [5] 90.7% | inhibition [6] 0.785% | RAM network inhibition [7] -1.32%

COc1cccc(CNC(=O)CCS(=O)(=O)c2cccc3nonc23)c1
inactive: growth inhibition [1] -13.5% | growth inhibition [2] -21.2% | viability increase [3] -3.04% | viability [4] 93.2% | viability [5] 91% | inhibition [6] 1.75% | RAM network inhibition [7] 0.46%

CCP(=O)(c1ccccc1)C(C)(C)O (stereo not drawn)
inactive: growth inhibition [1] 6.37% | growth inhibition [2] -8.84% | viability increase [3] -2.44% | viability [4] 104% | viability [5] 93.9% | inhibition [6] 1.48% | RAM network inhibition [7] -0.68%

COc1ccc(CCNS(=O)(=O)c2ccc3c(c2)oc(=O)n3C)cc1OC
inactive: growth inhibition [1] -5.33% | growth inhibition [2] -1.19% | viability increase [3] -0.83% | viability [4] 105% | viability [5] 94.2% | inhibition [6] 2.37% | RAM network inhibition [7] 0.8%

O=C(CSCCNS(=O)(=O)c1ccccc1)Nc1ccccc1
inactive: growth inhibition [1] -6.82% | growth inhibition [2] -4.2% | viability increase [3] -2.84% | viability [4] 91% | viability [5] 91.6% | inhibition [6] 1.77% | RAM network inhibition [7] 0.37%

CC1(C)CC(=O)C(C=NCCCN2CCOCC2)=C(O)C1
inactive: growth inhibition [1] -0.685% | growth inhibition [2] 0.465% | viability increase [3] -0.36% | viability [4] 97.6% | viability [5] 97% | inhibition [6] -0.16% | RAM network inhibition [7] -0.83%

O=C(CSc1nnc2scc(-c3ccccc3)n12)c1ccc2c(c1)OCCO2
inactive: growth inhibition [1] 1.86% | growth inhibition [2] 0.4% | viability increase [3] -2.27% | viability [4] 99.5% | viability [5] 93.1% | inhibition [6] 3.66% | RAM network inhibition [7] 7.73%

O=C(O)C1(P(=O)(c2ccccc2)c2ccccc2)CCC1
inactive: growth inhibition [1] -13.9% | growth inhibition [2] -5.79% | viability increase [3] -0.11% | viability [4] 99.6% | viability [5] 99.3% | inhibition [6] 1.34% | RAM network inhibition [7] 3.04%

COc1ccc2c(C)cc(=O)oc2c1C
inactive: growth inhibition [1] 2.89% | growth inhibition [2] -2.73% | viability increase [3] -2.26% | viability [4] 102% | viability [5] 94.7% | inhibition [6] 1.96% | RAM network inhibition [7] 5.35%

Cn1c(=O)c2c(nc(-n3ccnc3)n2Cc2ccc(Cl)cc2Cl)n(C)c1=O
inactive: growth inhibition [1] -10.2% | growth inhibition [2] -2.64% | viability increase [3] -4.31% | viability [4] 89.2% | viability [5] 80.4% | inhibition [6] 1.17% | RAM network inhibition [7] 5.62%

O=C(COC(=O)c1cc2ccccc2o1)c1ccccc1
inactive: growth inhibition [1] -8.98% | growth inhibition [2] 2% | viability increase [3] -0.26% | viability [4] 96.9% | viability [5] 98.1% | inhibition [6] -0.115% | RAM network inhibition [7] 2.95%

CCOC(=O)C1=C(C)N(C)C(C)=C(C(=O)OCC)C1c1ccccn1
inactive: growth inhibition [1] -13.2% | growth inhibition [2] -14.6% | viability increase [3] -0.35% | viability [4] 96.2% | viability [5] 91.6% | inhibition [6] 1.98% | RAM network inhibition [7] 0.62%

COc1ccc(NC(=O)Nc2cccc3cccnc23)cc1
inactive: growth inhibition [1] -3.3% | growth inhibition [2] -0.385% | viability increase [3] -4.59% | viability [4] 88.5% | viability [5] 78% | inhibition [6] -0.39% | RAM network inhibition [7] 0.21%

CCOc1ccc(N(CC(=O)N2CC=C(c3ccccc3)CC2)S(=O)(=O)c2c(C)noc2C)cc1
inactive: growth inhibition [1] -3.46% | growth inhibition [2] -23.9% | viability increase [3] -3.95% | viability [4] 71.1% | viability [5] 64.9% | inhibition [6] 1.11% | RAM network inhibition [7] 0.32%

CCC/C(O)=C1\C(=O)CC(C)(C)CC1=Nc1ccccc1OC
inactive: growth inhibition [1] -18.3% | growth inhibition [2] -21.1% | viability increase [3] -2.83% | viability [4] 87.6% | viability [5] 87% | inhibition [6] 3.95% | RAM network inhibition [7] 9.85%

Cc1[nH]c2ccccc2c1Cc1nnc(SCC(N)=O)o1
inactive: growth inhibition [1] 5.65% | growth inhibition [2] -5.42% | viability increase [3] -0.41% | viability [4] 100% | viability [5] 102% | inhibition [6] 1.88% | RAM network inhibition [7] 1.36%

Cn1c(=O)c2c(nc(NC3CCCCC3)n2Cc2ccccc2)n(C)c1=O
inactive: growth inhibition [1] -0.82% | growth inhibition [2] 4.89% | viability increase [3] -3.11% | viability [4] 78.9% | viability [5] 75.5% | inhibition [6] 2.92% | RAM network inhibition [7] 3.48%

Cc1ccc(C(=O)NCc2ccc3c(c2)OCO3)cc1N1CCCC1=O
inactive: growth inhibition [1] 5.69% | growth inhibition [2] 4.36% | viability increase [3] -1.36% | viability [4] 91.7% | viability [5] 98.2% | inhibition [6] 0.635% | RAM network inhibition [7] 4.17%
